Key:
[1] = Cytotoxicity against human TZM-bl cells assessed as inhibition of cell viability by resazurin assay; conditions: read-out: TC50 (the source's name)
[2] = Cytotoxicity against human MAGI-CCR5 cells assessed as inhibition of cell viability by MTS assay; type: cell-based; conditions: read-out: TC50 (the source's name)
[3] = tested on: Human immunodeficiency virus 1; experiment: Antiviral activity against HIV-1 3B infected in human MAGI-CCR5 cells assessed as inhibition of viral replication after 48 hrs by chemiluminescence assay; type: functional, organism-based; conditions: Human immunodeficiency virus 1, 3B, MAGI-CCR5, 48 h
[4] = Retardation factor of the compound using 40% EtOAc/hexanes as solvent system by silca gel chromatography; type: physicochemical
[5] = Binding affinity to HIV1 Envelope glycoprotein gp41 Fe(env2.0)3 using C18FL as probe by fluorescence assay; set-up: species or system Human immunodeficiency virus 1
[6] = Inhibition of HIV1 HXB2 gp41-mediated cell-cell fusion between viral envelope-expressing human HL2/3 cells to human TZM-bl cells by luciferase reporter assay; type: cell-based; conditions: Human immunodeficiency virus 1, HXB2, TZM-bl
[7] = tested on: Human immunodeficiency virus 1; experiment: Antiviral activity against HIV-1 Ba-L infected in human MAGI-CCR5 cells assessed as inhibition of viral replication after 48 hrs by chemiluminescence assay; type: functional, organism-based; conditions: Human immunodeficiency virus 1, Ba-L, MAGI-CCR5, 48 h
[8] = tested on: Human immunodeficiency virus 1; experiment: Antiviral activity against HIV-1 92BR014 subtype B infected in human PBMC assessed as reverse transcriptase activity after 6 days by microtiter plate-based assay; type: functional, organism-based; conditions: Human immunodeficiency virus 1, 92BR014 subtype B, 144 h
Outline: (§1)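 PBMCs from screened donors, Ficoll-purified, stimulated with 4 μg/mL phytohemagglutinin, kept in 20 U/mL IL-2; cells from two donors pooled, 5 × 10^4 cells/well.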

[9] = tested on: Human immunodeficiency virus 1; experiment: Antiviral activity against HIV-1 00UG_D26830M4 subtype D infected in human PBMC assessed as reverse transcriptase activity after 6 days by microtiter plate-based assay; type: functional, organism-based; conditions: Human immunodeficiency virus 1, 00UG_D26830M4 subtype D, 144 h
Outline: as §1

[10] = Therapeutic index, ratio of TC50 for human PBMC to EC50 for HIV-1 92BR014 subtype B infected in human PBMC; conditions: read-out: TI
Outline: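 Human PBMC from screened donors were Ficoll-purified, stimulated with 4 μg/mL phytohemagglutinin, and kept in 20 U/mL IL-2. Cells from two donors were pooled at 5 × 10^4 cells/well and given nine serial compound dilutions in triplicate, then HIV-1 at a final MOI of about 0.1. TC50 was measured in parallel cultures by MTS viability. TI = TC50/EC50.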

[11] = tested on: Human immunodeficiency virus 1; experiment: Antiviral activity against HIV-1 02CM0015BBY subtype CRF02_AG infected in human PBMC assessed as reverse transcriptase activity after 6 days by microtiter plate-based assay; type: functional, organism-based; conditions: Human immunodeficiency virus 1, 02CM0015BBY subtype CRF02_AG, 144 h
Outline: as §1

[12] = Therapeutic index, ratio of TC50 for human PBMC to EC50 for HIV-1 92UG001 subtype D infected in human PBMC; conditions: read-out: TI
[13] = Cytotoxicity against human PBMC assessed as inhibition of cell viability by MTS assay; type: cell-based; conditions: read-out: TC50 (the source's name)
[14] = tested on: Human immunodeficiency virus 1; experiment: Antiviral activity against HIV-1 92UG001 subtype D infected in human PBMC assessed as reverse transcriptase activity after 6 days by microtiter plate-based assay; type: functional, organism-based; conditions: Human immunodeficiency virus 1, 92UG001 subtype D, 144 h
Outline: as §1

[15] = Therapeutic index, ratio of TC50 for human PBMC to EC50 for HIV-1 91DJ263 subtype CRF02_AG infected in human PBMC; conditions: read-out: TI
[16] = Therapeutic index, ratio of TC50 for human PBMC to EC50 for HIV-1 01CM0005BBY subtype CRF02_AG infected in human PBMC; conditions: read-out: TI
[17] = Therapeutic index, ratio of TC50 for human PBMC to EC50 for HIV-1 Ba-L subtype B infected in human PBMC; conditions: read-out: TI
[18] = tested on: Human immunodeficiency virus 1; experiment: Antiviral activity against HIV-1 Ba-L subtype B infected in human PBMC assessed as reverse transcriptase activity after 6 days by microtiter plate-based assay; type: functional, organism-based; conditions: Human immunodeficiency virus 1, Ba-L subtype B, 144 h
Outline: as §1

[19] = tested on: Human immunodeficiency virus 1; experiment: Antiviral activity against HIV-1 91DJ263 subtype CRF02_AG infected in human PBMC assessed as reverse transcriptase activity after 6 days by microtiter plate-based assay; type: functional, organism-based; conditions: Human immunodeficiency virus 1, 91DJ263 subtype CRF02_AG, 144 h
Outline: as §1

[20] = tested on: Human immunodeficiency virus 1; experiment: Antiviral activity against HIV-1 01CM0005BBY subtype CRF02_AG infected in human PBMC assessed as reverse transcriptase activity after 6 days by microtiter plate-based assay; type: functional, organism-based; conditions: Human immunodeficiency virus 1, 01CM0005BBY subtype CRF02_AG, 144 h
Outline: as §1

[21] = Therapeutic index, ratio of TC50 for human PBMC to EC50 for HIV-1 00UG_D26830M4 subtype D infected in human PBMC; conditions: read-out: TI
[22] = Therapeutic index, ratio of TC50 for human PBMC to EC50 for HIV-1 02CM0015BBY subtype CRF02_AG infected in human PBMC; conditions: read-out: TI
[23] = Retardation factor of the compound using 50% EtOAc/hexanes as solvent system by silca gel chromatography; type: physicochemical

O=C(O)c1cccc(Cn2ccc3ccc(-c4ccc5cc[nH]c5c4)cc32)c1
CC50 [1]: > 100000 nM | CC50 [2]: > 50000 nM | EC50 [3]: 47000 nM | Rf [4]: 0.13 | Ki [5]: 2700 nM | EC50 [6]: 15000 nM | EC50 [7]: 60000 nM

CCOC(=O)c1cccc(Cn2ccc3ccc(-c4ccc5ccn(Cc6cccc(C(=O)O)c6)c5c4)cc32)c1
EC50 [8]: 430 nM | EC90 [8]: 1230 nM | EC50 [9]: 390 nM | EC90 [9]: 570 nM | selectivity ratio [10]: > 116 | EC50 [11]: 370 nM | EC90 [11]: 560 nM | CC50 [1]: > 50000 nM | selectivity ratio [12]: > 141 | CC50 [13]: > 50000 nM | EC50 [14]: 350 nM | EC90 [14]: 1000 nM | CC50 [2]: 43000 nM | EC50 [3]: 500 nM | selectivity ratio [15]: > 141 | selectivity ratio [16]: > 147 | selectivity ratio [17]: > 121 | EC50 [18]: 410 nM | EC90 [18]: 590 nM | EC50 [19]: 350 nM | EC90 [19]: 580 nM | EC50 [20]: 340 nM | EC90 [20]: 550 nM | Ki [5]: 1000 nM | selectivity ratio [21]: > 128 | selectivity ratio [22]: > 137 | EC50 [6]: 700 nM | EC50 [7]: 300 nM | Rf [23]: 0.48

enfuvirtide
EC50 [8]: > 2000 nM | EC90 [8]: > 2000 nM | EC50 [9]: 108 nM | EC90 [9]: 195 nM | EC50 [11]: 16.9 nM | EC90 [11]: 43.4 nM | selectivity ratio [12]: > 36 | CC50 [13]: > 2000 nM | EC90 [14]: 71.3 nM | selectivity ratio [15]: > 16.6 | selectivity ratio [16]: > 110 | selectivity ratio [17]: > 265 | EC50 [18]: 7.55 nM | EC90 [18]: 23.6 nM | EC50 [19]: 120 nM | EC90 [19]: 206 nM | EC90 [20]: 55.8 nM | selectivity ratio [21]: > 18.6 | selectivity ratio [22]: > 118

COC(=O)c1cccc(Cn2ccc3ccc(-c4ccc5ccn(Cc6cccc(C(=O)O)c6)c5c4)cc32)c1
EC50 [8]: 460 nM | EC90 [8]: 1430 nM | EC50 [9]: 350 nM | EC90 [9]: 580 nM | selectivity ratio [10]: 25.3 | EC50 [11]: 240 nM | EC90 [11]: 520 nM | CC50 [1]: 53000 nM | selectivity ratio [12]: 29.1 | CC50 [13]: 11600 nM | EC50 [14]: 400 nM | EC90 [14]: 990 nM | CC50 [2]: 15000 nM | EC50 [3]: 200 nM | selectivity ratio [15]: 29.7 | selectivity ratio [16]: 39.3 | selectivity ratio [17]: 32.2 | EC50 [18]: 360 nM | EC90 [18]: 630 nM | EC50 [19]: 390 nM | EC90 [19]: 920 nM | Rf [4]: 0.13 | EC50 [20]: 290 nM | EC90 [20]: 540 nM | Ki [5]: 600 nM | selectivity ratio [21]: 33.3 | selectivity ratio [22]: 47.8 | EC50 [6]: 200 nM | EC50 [7]: 200 nM
